Laboratory results: article PMC12062833 (RSC Medicinal Chemistry, 2025)
Converted amounts (≈) assume the structure as drawn.

What was measured:
[1] = test system: LN-229 glioblastoma cells; assay: Antiproliferative assay; assay type: cell-based; settings: Homo sapiens, LN-229, 72 h, read-out: IC50 LN-229
Method in brief: (§1)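 Adherent lines were seeded at 500 (Capan-1), 1000 (LN-229, HCT-116) or 1500 (NCI-H460) cells/well and dosed after overnight incubation. Suspension lines were seeded at 2500 (HL-60, K-562, Z-138) or 5500 (DND-41) cells/well directly onto compound. Seven 5-fold concentrations ran from 100 to 0.006 μM for 72 h. Viability was read as MTS absorbance at 490 nm after 3 h, and IC50 was derived from OD values. Two independent experiments.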

[2] = test system: Capan-1 pancreatic adenocarcinoma cells; assay: Antiproliferative assay; assay type: cell-based; settings: Homo sapiens, CAPAN-1, 72 h, read-out: IC50 Capan-1
Method in brief: as §1

[3] = test system: HCT-116 colon carcinoma cells; assay: Antiproliferative assay; assay type: cell-based; settings: Homo sapiens, HCT-116, 72 h, read-out: IC50 HCT-116
Method in brief: as §1

[4] = test system: NCI-H460 non-small cell lung cancer cells; assay: Antiproliferative assay; assay type: cell-based; settings: Homo sapiens, NCI-H460, 72 h, read-out: IC50 NCI-H460
Method in brief: as §1

[5] = test system: HL-60 acute myeloid leukemia cells; assay: Antiproliferative assay; assay type: cell-based; settings: Homo sapiens, HL-60, 72 h, read-out: IC50 HL-60
Method in brief: as §1

[6] = test system: K-562 chronic myeloid leukemia cells; assay: Antiproliferative assay; assay type: cell-based; settings: Homo sapiens, K562, 72 h, read-out: IC50 K-562
Method in brief: as §1

[7] = test system: Escherichia coli (ATCC 25922); assay: Antibacterial MIC, macrodilution method, E. coli; assay type: cell-based; settings: ATCC25922, read-out: MIC E. coli
Method in brief: (§2)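 CLSI M07-A9 tube macrodilution. Strains were grown overnight on nutrient agar at 37 °C, and colonies were suspended in Mueller-Hinton broth. Inoculum was 1 × 10^6 per mL (5 × 10^5 per mL in test). DMSO stock was 5120 μg/mL. Final concentrations were 256 to […] in 2 mL. Tubes were incubated at 37 °C for 16–20 h. Controls were inoculum with and without 1% DMSO, and broth alone.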

[8] = test system: Pseudomonas aeruginosa (ATCC 9027); assay: Antibacterial MIC, macrodilution method, P. aeruginosa; assay type: cell-based; settings: ATCC9027, read-out: MIC P. aeruginosa
Method in brief: as §2

[9] = test system: Klebsiella pneumoniae (ATCC 27736); assay: Antibacterial MIC, macrodilution method, K. pneumoniae; assay type: cell-based; settings: ATCC27736, read-out: MIC K. pneumoniae
Method in brief: as §2

[10] = test system: Staphylococcus aureus (ATCC 25923); assay: Antibacterial MIC, macrodilution method, S. aureus; assay type: cell-based; settings: ATCC25923, read-out: MIC S. aureus
Method in brief: as §2

salmon sperm DNA = assay: Fluorescent intercalator displacement; assay type: binding; settings: tested at 250, 100 and 40 μM; result in words
Method in brief: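 Competitive fluorescence-polarization displacement. Acridine orange (50 nM) and salmon sperm DNA (6 μg/mL) were mixed with test compound at 250, 100 or 40 μM in HEN buffer (10 mM HEPES pH 7.5, 1 mM EDTA, 100 mM NaCl). Mixtures stood 20 min in the dark. mP was normalized to the DMSO control, with mitoxantrone (10 μM) as positive control.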

[11] = test system: eight human tumor cell lines; assay: Antiproliferative assay, span over the panel of tumor cell lines; assay type: cell-based; settings: 72 h, read-out: IC50 range across tested tumor cell lines
Method in brief: as §1

| IC50 [1] | IC50 [2] | IC50 [3] | IC50 [4] | IC50 [5] | IC50 [6] | MIC [7] | MIC [8] | MIC [9] | MIC [10] | DNA intercalation (acridine orange displacement, fluorescence polarization) (salmon sperm DNA) | IC50 [11] | SMILES |
| --- | --- | --- | --- | --- | --- | --- | --- | --- | --- | --- | --- | --- |
| 51.5 ± 0.1 µM | 35.4 ± 2.7 µM | 49.5 ± 0.4 µM | 35.9 ± 1.3 µM | 33.8 ± 3.3 µM | 19.1 ± 1.8 µM | > 256 µg/mL | > 256 µg/mL | > 256 µg/mL | > 256 µg/mL | scored best in the binding assay |  | CCN(CC)CCOc1ccc(-c2nc3ccc(F)cc3[nH]2)cc1F [Compound 26, N,N-Diethyl-2-(2-fluoro-4-(6-fluoro-1H-benzo[d]imidazol-2-yl)phenoxy)ethan-1-amine] |
| > 100 µM | > 100 µM | > 100 µM | > 100 µM | > 100 µM | > 100 µM | > 256 µg/mL | > 256 µg/mL | > 256 µg/mL | > 256 µg/mL |  |  | O=C(COc1ccc(-c2nc3ccccc3[nH]2)cc1)N1CCOCC1 [Compound 14, 2-(4-(1H-Benzo[d]imidazol-2-yl)phenoxy)-1-morpholinoethan-1-one] |
| > 100 µM | 47.2 ± 0.4 µM | > 100 µM | > 100 µM | ≥ 70 µM | ≥ 88 µM | 256 µg/mL (≈ 633 µM) | > 256 µg/mL | > 256 µg/mL | > 256 µg/mL |  |  | c1ccc2[nH]c(-c3ccc(OCc4cn(CCN5CCOCC5)nn4)cc3)nc2c1 [Compound 28, 4-(2-(4-((4-(1H-Benzo[d]imidazol-2-yl)phenoxy)methyl)-1H-1,2,3-triazol-1-yl)ethyl)morpholine] |
| ≥ 65.1 µM | 47.7 ± 3.2 µM | > 100 µM | 52.4 ± 1.3 µM | 46.4 ± 1.3 µM | 38.2 ± 4.5 µM | > 256 µg/mL | > 256 µg/mL | > 256 µg/mL | > 256 µg/mL |  |  | CCN(CC)CCOc1ccc(-c2nc3ccccc3[nH]2)cc1 [Compound 12, 2-(4-(1H-Benzo[d]imidazol-2-yl)phenoxy)-N,N-diethylethan-1-amine] |
| > 100 µM | 42.1 ± 3.7 µM | > 100 µM | > 100 µM | 54.2 ± 4.1 µM | 79.8 ± 1.3 µM | > 256 µg/mL | > 256 µg/mL | > 256 µg/mL | > 256 µg/mL |  | 37.3 to 79.8 µM | c1ccc2[nH]c(-c3ccc(OCCN4CCOCC4)cc3)nc2c1 [Compound 13, 4-(2-(4-(1H-Benzo[d]imidazol-2-yl)phenoxy)ethyl)morpholine] |
| 44.1 ± 5.3 µM | 39.1 ± 2.1 µM | 61.1 ± 0.7 µM | 37.2 ± 4.3 µM | 51.9 ± 5.9 µM | 27.6 ± 3.3 µM |  |  |  |  |  |  | CCN(CC)CCOc1ccc(-c2nc3ccc(F)cc3[nH]2)cc1 [Compound 18, N,N-Diethyl-2-(4-(6-fluoro-1H-benzo[d]imidazol-2-yl)phenoxy)ethan-1-amine] |
| 44 ± 0.8 µM | 25.1 ± 3.7 µM | 47.2 ± 1.8 µM | 41.3 ± 3.7 µM | 29.2 ± 2.2 µM | 8.7 ± 1.1 µM | 256 µg/mL (≈ 744 µM) | > 256 µg/mL | > 256 µg/mL | > 256 µg/mL |  |  | CCN(CC)CCOc1ccc(-c2nc3ccc(Cl)cc3[nH]2)cc1 [Compound 15, 2-(4-(6-Chloro-1H-benzo[d]imidazol-2-yl)phenoxy)-N,N-diethylethan-1-amine] |

Further lines, the compound ahead of its results:

| SMILES | IC50 [1] | IC50 [2] | IC50 [3] | IC50 [4] | IC50 [5] | IC50 [6] | MIC [7] | MIC [8] | MIC [9] | MIC [10] | DNA intercalation (acridine orange displacement, fluorescence polarization) (salmon sperm DNA) | IC50 [11] |
| --- | --- | --- | --- | --- | --- | --- | --- | --- | --- | --- | --- | --- |
| Clc1ccc2nc(-c3ccc(OCc4cn(CCN5CCOCC5)nn4)cc3)[nH]c2c1 [Compound 29, 4-(2-(4-((4-(6-Chloro-1H-benzo[d]imidazol-2-yl)phenoxy)methyl)-1H-1,2,3-triazol-1-yl)ethyl)morpholine] | > 100 µM | > 100 µM | > 100 µM | > 100 µM | ≥ 98.1 µM | > 100 µM | > 256 µg/mL | > 256 µg/mL | > 256 µg/mL | > 256 µg/mL |  |  |
| Fc1ccc2nc(-c3ccc(OCc4cn(CCN5CCOCC5)nn4)cc3)[nH]c2c1 [Compound 30, 4-(2-(4-((4-(6-Fluoro-1H-benzo[d]imidazol-2-yl)phenoxy)methyl)-1H-1,2,3-triazol-1-yl)ethyl)morpholine] | > 100 µM | 58.8 ± 1.9 µM | > 100 µM | 46.9 ± 4.4 µM | ≥ 60.6 µM | > 100 µM | > 256 µg/mL | > 256 µg/mL | > 256 µg/mL | > 256 µg/mL |  |  |
| Fc1ccc2nc(-c3ccc(OCc4cn(CCN5CCOCC5)nn4)c(F)c3)[nH]c2c1 [Compound 33, 4-(2-(4-((2-Fluoro-4-(6-fluoro-1H-benzo[d]imidazol-2-yl)phenoxy)methyl)-1H-1,2,3-triazol-1-yl)ethyl)morpholine] | > 100 µM | 47 ± 4.3 µM | > 100 µM | > 100 µM | 65.1 ± 2.8 µM | 29.6 ± 1.9 µM | > 256 µg/mL | > 256 µg/mL | > 256 µg/mL | > 256 µg/mL |  |  |
| COc1cc([C@@H]2c3cc4c(cc3[C@@H](O[C@@H]3O[C@@H]5CO[C@@H](C)O[C@H]5[C@H](O)[C@H]3O)[C@H]3COC(=O)[C@H]23)OCO4)cc(OC)c1O [Etoposide, reference compound] | 0.03 µM | 3.4 ± 0.9 µM | 3.7 ± 0.3 µM | 6.1 ± 1.1 µM | 0.8 ± 0.2 µM | 4 ± 1.3 µM |  |  |  |  |  |  |
| Fc1ccc2nc(-c3ccc(OCCN4CCOCC4)cc3)[nH]c2c1 [Compound 19, 4-(2-(4-(6-Fluoro-1H-benzo[d]imidazol-2-yl)phenoxy)ethyl)morpholine] | > 100 µM | ≥ 69.1 µM | > 100 µM | > 100 µM | > 100 µM | > 100 µM |  |  |  |  |  | 37.3 to 79.8 µM |
| O=C(COc1ccc(-c2nc3ccccc3[nH]2)cc1F)N1CCOCC1 [Compound 22, 2-(4-(1H-Benzo[d]imidazol-2-yl)-2-fluorophenoxy)-1-morpholinoethan-1-one] | > 100 µM | > 100 µM | > 100 µM | > 100 µM | > 100 µM | > 100 µM |  |  |  |  | exhibit clear intercalating properties |  |
| O=C(COc1ccc(-c2nc3ccc(F)cc3[nH]2)cc1)N1CCOCC1 [Compound 20, 2-(4-(6-Fluoro-1H-benzo[d]imidazol-2-yl)phenoxy)-1-morpholinoethan-1-one] | > 100 µM | > 100 µM | > 100 µM | > 100 µM | > 100 µM | > 100 µM |  |  |  |  |  |  |
| Fc1cc(-c2nc3ccccc3[nH]2)ccc1OCCN1CCOCC1 [Compound 21, 4-(2-(4-(1H-Benzo[d]imidazol-2-yl)-2-fluorophenoxy)ethyl)morpholine] | > 100 µM | > 100 µM | > 100 µM | > 100 µM | > 100 µM | > 100 µM |  |  |  |  |  |  |
| CC(C)(O/N=C(\C(=O)N[C@@H]1C(=O)N2C(C(=O)[O-])=C(C[n+]3ccccc3)CS[C@H]12)c1csc(N)n1)C(=O)O [CAZ, ceftazidime, reference compound] |  |  |  |  |  |  | 0.5 µg/mL (≈ 0.915 µM) | 2 µg/mL (≈ 3.66 µM) | 256 µg/mL (≈ 468 µM) | 64 µg/mL (≈ 117 µM) |  |  |
| Fc1cc(-c2nc3ccccc3[nH]2)ccc1OCc1cn(CCN2CCOCC2)nn1 [Compound 31, 4-(2-(4-((4-(1H-Benzo[d]imidazol-2-yl)-2-fluorophenoxy)methyl)-1H-1,2,3-triazol-1-yl)ethyl)morpholine] | > 100 µM | 40.6 ± 2.5 µM | > 100 µM | > 100 µM | 66.1 ± 4 µM | 73 ± 3 µM | > 256 µg/mL | > 256 µg/mL | > 256 µg/mL | > 256 µg/mL |  |  |
| O=C(O)c1cn(C2CC2)c2cc(N3CCNCC3)c(F)cc2c1=O [CIP, ciprofloxacin, reference compound] |  |  |  |  |  |  | < 0.125 µg/mL | 0.5 µg/mL (≈ 1.51 µM) | > 256 µg/mL | 0.5 µg/mL (≈ 1.51 µM) |  |  |
| Fc1cc(-c2nc3ccc(Cl)cc3[nH]2)ccc1OCc1cn(CCN2CCOCC2)nn1 [Compound 32, 4-(2-(4-((4-(6-Chloro-1H-benzo[d]imidazol-2-yl)-2-fluorophenoxy)methyl)-1H-1,2,3-triazol-1-yl)ethyl)morpholine] | > 100 µM | 54.9 ± 5.1 µM | > 100 µM | > 100 µM | > 100 µM | > 100 µM | > 256 µg/mL | > 256 µg/mL | > 256 µg/mL | > 256 µg/mL |  |  |
